Compound activity from PubChem BioAssay.
L major viab = Leishmania major promastigote growth inhibition, primary screen. inhibition, % at 10 µM. Leishmania major promastigotes, resazurin fluorescence viability. actives 9% (n = 200,000); in the data active = inhibition above about 50%;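 note: promastigotes grown with compound for 44 hours at 28 °C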
TNAP inh hiacc = human TNAP enzyme inhibitors, primary screen, biochemical, luminescent, high phosphate acceptor level, uHTS. Alkaline phosphatase, tissue-nonspecific isozyme (Homo sapiens), P05186. purified TNAP, CDP-star luminescence, 1 M DEA. inhibition, % at 20 µM. actives 0.03% (n = 200,000);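 active = over 50% inhibition of tissue-nonspecific alkaline phosphatase at 20 µM in the single-dose screen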;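 note: plate controls were DMSO wells for no effect and EDTA-quenched wells as full inhibition for full effect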
Target sequence (P05186 whole entry, looked up): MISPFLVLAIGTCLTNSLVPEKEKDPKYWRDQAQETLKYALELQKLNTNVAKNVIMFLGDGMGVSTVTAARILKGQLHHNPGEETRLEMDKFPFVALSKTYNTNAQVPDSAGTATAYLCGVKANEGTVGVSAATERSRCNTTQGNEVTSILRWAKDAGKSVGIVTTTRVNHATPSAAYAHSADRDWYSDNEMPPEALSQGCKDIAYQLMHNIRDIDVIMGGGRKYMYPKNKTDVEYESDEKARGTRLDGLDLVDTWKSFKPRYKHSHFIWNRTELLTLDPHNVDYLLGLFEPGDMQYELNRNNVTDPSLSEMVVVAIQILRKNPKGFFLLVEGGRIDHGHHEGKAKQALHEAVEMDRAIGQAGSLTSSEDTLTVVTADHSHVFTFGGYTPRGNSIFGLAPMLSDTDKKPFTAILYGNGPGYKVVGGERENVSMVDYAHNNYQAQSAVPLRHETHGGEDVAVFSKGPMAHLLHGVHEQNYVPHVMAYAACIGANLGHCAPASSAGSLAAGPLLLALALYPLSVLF
HCT116 bCat-KO = primary screen for growth suppressors in beta-catenin knockout HCT116 cells (colon tumor, human); HCT116 beta-catenin knockout viability, CellTiter-Glo, 60 h; stronger effect = lower value; viability, % at 10 µM; actives 1.5% (n = 140,000);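 active = viability at or under a set limit, the compound median less 4 SD, cut at about 6% in these data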;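 note: 0% = Hyamine 1622 control at 20 µM and 100% = untreated cell control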
TNAP inh no acc = human TNAP enzyme inhibitors, primary screen, biochemical, luminescent, no phosphate acceptor, uHTS | actives 0.26% (n = 200,000) | Alkaline phosphatase, tissue-nonspecific isozyme (Homo sapiens), P05186 | purified TNAP, CDP-star luminescence, 30 min | inhibition, % at 20 µM | AID 1012, 2008;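 active = tissue-nonspecific alkaline phosphatase inhibition above about 50% at 20 µM in the single-dose screen, limit read from the data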;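 note: 0% = DMSO negative control and 100% = EDTA positive control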
TNAP act hiacc = TNAP activators at high phosphate acceptor level, primary screen, biochemical, luminescence, uHTS; Alkaline phosphatase, tissue-nonspecific isozyme (Homo sapiens), P05186; 200,000 tested, under 10 active; purified TNAP, CDP-star luminescence, 1 M DEA, 30 min; stronger effect = higher value; 0 = EDTA background, 1 = DMSO-only activity; activation factor at 20 µM;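 active = activation factor at least 2 at 20 µM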
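system = human TNAP | amount = enzyme diluted 1/800 final | reagent = 100 µM CDP-star substrate | signal = luminescent substrate turnover signal | dosing = one dose, 20 µM | benchmarks = EDTA negative control, DMSO positive control | measure = activation factor | timing = 30 min reaction, room temperature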
PTEN del growth = growth suppression of PTEN-null HCT116, primary screen, cell-based, CellTiter-Glo; HCT116 PTEN-null viability, 60 h; stronger effect = lower value; viability, % at 10 µM; actives 1.2% (n = 140,000);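 active = viability at or below a set limit, 4 SD under the median of all tested compounds, cut at about 3.7% in these data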;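 note: PTEN knockout HCT116 line with beta catenin targeted HCT116 as companion control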
* = called active by the depositor; . = no result shown. Sampled rows, rich in hits. Any-hit rate of the full collection: about 9.6%.

SMILES | L major viab | TNAP inh hiacc | HCT116 bCat-KO | TNAP inh no acc | TNAP act hiacc | PTEN del growth
O=C1C2C3c4ccccc4C(c4ccccc43)C2C(=O)N1c1cccnc1 (centres undefined) | 51* | -2 | 85 | -2 | 1 | 86
COc1ccc(-c2ccc(SCC(=O)c3ccccc3)nn2)cc1OC | 61* | -2 | . | -3 | 1 | .
O=C(NNC(=O)[C@@H]1CCCC[C@@H]1C(=O)O)Nc1ccccc1 | -1 | -9 | 94 | -7 | 1.1 | 101
COc1ccc(C(O)C(CN2CCOCC2)c2ccccc2)cc1 (centres undefined) | 89* | 0 | 100 | -8 | 1 | 94
O=C(N/N=C/c1nn(-c2ccccc2)cc1-c1ccc(Cl)cc1)c1ccncc1 | 60* | -2 | . | -2 | 1 | .
COCCOC(=O)C1=C(C)Nc2ncnn2C1c1ccccc1 (centres undefined) | -4 | -3 | 102 | -7 | 1 | 96
CCCNC(=O)Nc1ccsc1C(=O)OC | -4 | 0 | . | -3 | 1 | .
Nc1c(C(=O)Nc2ccc(S(=O)(=O)N3CCCC3)cc2)sc2nc3cc4c(cc3cc12)CCC4 | 28 | 2 | 5.8* | 7 | 1 | 1.5*
O=[N+]([O-])c1ccccc1/C=N/N1CCN(c2ccncc2S(=O)(=O)N2CCCCC2)CC1 | 99* | 1 | 59 | -6 | 1 | 68
CN(c1ccccc1)S(=O)(=O)c1cccc(C(=O)OCC(=O)NCc2ccc3c(c2)OCO3)c1 | -1 | -2 | 94 | -12 | 1 | 98
COCC(=O)NCc1ccc2c(c1)OCO2 | 1 | -6 | 100 | -12 | 1.1 | 110
N#CC1=C2SCC(O)(c3ccccc3)N2C(=O)CC1c1ccccc1F (centres undefined) | 99* | -3 | 27 | -10 | 1 | 26
CCOc1ccc(C(=O)NC(C)(C)CC)cc1 | -3 | -7 | . | -15 | 1.1 | .
COc1ccc(/C=C\c2nc(=O)c3ccccc3o2)cc1 | 84* | -1 | . | -2 | 1 | .
Cc1ccc2nc(NCCCN3CCOCC3)c(C=NCCCN3CCOCC3)c(=O)n2c1 | 79* | -5 | 98 | -16 | 1 | 104
CSc1nnc(CNS(=O)(=O)c2ccc(Cl)cc2)n1C | -8 | -6 | . | -10 | 1.1 | .
O=C(Nc1ccc2c(c1)OCO2)C1Cc2ccccc2CN1S(=O)(=O)c1cccs1 (centres undefined) | 99* | -6 | 88 | 1 | 1.1 | 84
COc1ccc(Nc2cnn(-c3nc4ccccc4s3)c(=O)c2Cl)cc1 | 51* | 3 | 5.1* | -2 | 1 | 7
C(#Cc1ccccc1)C[N+]1(CC#Cc2cccc3ccccc23)CCOCC1 | 100* | -10 | . | -11 | 1.1 | .
COc1cc(/C=N/NC(=O)c2[nH]nc3c2CCc2ccccc2-3)ccc1O | 14 | -5 | 40 | 66* | 1.1 | 30
COc1ccc(C(=O)OCC(=O)c2cc(OC)ccc2OC)c(OC)c1 | 19 | -6 | 0.6* | 5 | 1.1 | 0.8*
N#CC(c1ccccc1)N(CCCCl)C(=O)c1ccc(Br)cc1 (centres undefined) | 15 | -4 | 77 | -11 | 1 | 78
CC(=O)c1ccc(NC(=O)c2ccc(S(=O)(=O)N3CCCC3)cc2)cc1 | 98* | -2 | 96 | -6 | 1 | 102
Cn1cnnc1SCC(=O)Nc1cc(S(=O)(=O)N2CCCCCC2)ccc1Cl | 1 | -4 | 99 | -15 | 1 | 106
CC(=O)N1CCc2c(sc(NC(=O)c3ccc(S(=O)(=O)N(C)C)cc3)c2C#N)C1 | -10 | . | . | . | . | .
SMILES | L major viab | TNAP inh hiacc | HCT116 bCat-KO | TNAP inh no acc | TNAP act hiacc | PTEN del growth
CC(OC(=O)c1ccc([N+](=O)[O-])s1)C(=O)Nc1ncc(Cl)cc1Cl (centres undefined) | 100* | -2 | 82 | -15 | 1 | 91
COc1ccc(OC)c(NC(=O)CSc2ncccc2C(=O)O)c1 | -1 | -2 | 110 | -11 | 1 | 102
CCOc1cc(/C=N/NC(=O)C(C)Sc2ccccn2)ccc1O (centres undefined) | -3 | 7 | 100 | 8 | 0.9 | 94
N#Cc1c(-c2cccc(F)c2)cc(-c2ccccc2)nc1Br | -5 | -4 | 49 | 11 | 1 | 56
Cc1noc(C)c1COC(=O)c1cccnc1Cl | -13 | -6 | . | -5 | 1.1 | .
CCOC(=O)c1ccc(NC(=S)N(CCCN2CCCC(C)C2)Cc2cccs2)cc1 (centres undefined) | 97* | -8 | . | -15 | 1.1 | .
Cn1cc(CN2CCCC(C(=O)c3ccc(-c4ccccc4)c(F)c3)C2)cn1 (centres undefined) | 87* | -1 | . | 2 | 1 | .
COc1ccc(CCNC(=O)CN2CCN(c3cccc(Cl)c3)CC2)cc1OC | 45 | -9 | 53 | -12 | 1.1 | 58
COc1ccc(Cc2nn3c(-c4ccccc4OC)nnc3s2)cc1 | -4 | -7 | 94 | 59* | 1.1 | 93
C/C(CC(=O)NCc1ccco1)=N\NC(=O)COc1ccc(C)cc1 | 37 | -4 | 104 | -16 | 1 | 107
Nc1nnnn1/N=C/c1ccco1 | 2 | -5 | 87 | -2 | 1 | 102
CC(C)CCNC(=O)CN(C(=O)CCC(=O)Nc1ccccn1)c1ccc(F)c(Cl)c1 | 95* | -5 | . | -3 | 1 | .
CC(C)N1C(=O)CCC1C(=O)NCc1cccs1 (centres undefined) | -7 | -5 | . | -6 | 1 | .
S=C(NCc1ccccc1)N1CCN(Cc2ccc3c(c2)OCO3)CC1 | 92* | -2 | . | -8 | 1 | .
Cc1ccc(NC(=O)OCCN2CCN(Cc3ccccc3)CCC2=O)cc1 | 74* | -4 | 78 | -8 | 1 | 74
O=C(OCC(=O)N1CCN(S(=O)(=O)c2ccc(Cl)cc2)CC1)c1ccc([N+](=O)[O-])o1 | 57* | -6 | . | -24 | 1.1 | .
O=C(C1CCCN(Cc2ccc3c(c2)OCO3)C1)N1CCCC1 (centres undefined) | 46 | 0 | 98 | -6 | 1 | 99
CCn1c(C(=O)N2CCCC(C(=O)NCCc3ccc(C)cc3)C2)cc2sccc21 (centres undefined) | 8 | -7 | 90 | -22 | 1.1 | 75
CCOC(=O)c1cnc(-n2nc(C)cc2C)nc1NNc1cc(-c2ccccc2)nc(C)n1 | 100* | 14 | 3.8* | -40 | 0.9 | 7
Cc1cc(C)c(C)c(OCCCOc2cccc3cccnc23)c1 | 25 | -1 | 54 | -14 | 1 | 54
